# EphB4 antag – blocks human EphB4 binding to ephrin-B2. P54760. EphB4 LBD / TNYL-RAW-Alexa532 peptide, fluorescence polarization. inhibition, % at 7 µM. actives 0.15% (n = 97,000). AID 720;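 active means inhibition above the screen-wide mean inhibition plus 3 SD, cut at about 15% in these data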;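 further: 0% = DMSO wells and 100% = excess unlabeled TNYL-RAW peptide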
# Rev-RRE block – inhibitors of HIV-1 Rev-RRE RNA interaction | P05866 | Rev peptide-RRE RNA binding, FRET | inhibition, % at 8 µM | actives 0.79% (n = 97,000);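 active means inhibition above the screen-wide mean plus 3 SD, cut at about 35% in these data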;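 further: 0% = median DMSO wells and 100% = median Neomycin B control wells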
# Target sequence (P05866 whole entry, looked up): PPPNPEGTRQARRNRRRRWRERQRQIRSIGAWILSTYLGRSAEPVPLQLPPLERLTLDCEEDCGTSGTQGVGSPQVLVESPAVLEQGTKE
#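 Probe or stimulus: fluorescein-Rev peptide as binding partner; assay system: Cy5-tagged RRE RNA duplex with fluorescein-tagged Rev peptide; timing: 5 min compound–RNA preincubation, then 15 min with peptide, 25 °C; medium: HEPES pH 7.5 buffer with KCl, MgCl2, NaCl and EDTA; signal: fluorescein-to-Cy5 FRET, 480 nm excitation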
# PostGolgi ctrl – growth of the yeast control strain, post-Golgi counter-screen; actives 5% (n = 98,000); efflux-deficient yeast background strain, growth absorbance A615, 16 h; AID 738; inhibition, % at 10 µM
# PLK1 kinase inh – blocks human PLK1 kinase activity; actives 0.53% (n = 97,000); inhibition, % at 10 µM; recombinant PLK1 kinase, TR-FRET peptide phosphorylation;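 active means inhibition of 50% or more in the single-concentration screen; inactive means inhibition below 50%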;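 further: 0% = DMSO max control and 100% = H-89 dihydrochloride min control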
# PostGolgi yeast – growth inhibition of a yeast mutant, post-Golgi transport screen; post-Golgi transport phenotypic cell assay; inhibition, % at 10 µM; actives 0.9% (n = 98,000); AID 739;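 further: yeast cells grown in 1536-well plates; yeast grown about 18 h at 30C before absorbance read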
# PLK1 PBD inh – blocks phosphopeptide binding to human Plk1 polo box domain; P53350; inhibition, %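 (tested at about 20 µM)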; actives 0.13% (n = 97,000); AID 693; Plk1 PBD phosphopeptide binding, fluorescence polarization; in the data active means inhibition above about 34%, passing the limit was not always enough
# * hit, by the source's call; / = no result shown; [ ] = remark or other dose. Compounds with a hit are over-represented: about 6.4% of the library has one in this group of screens. Unless noted, no stated cut-off is given here; in the data, active means inhibition above about 30%; inactive means the rest.
SMILES,EphB4 antag,Rev-RRE block,PostGolgi ctrl,PLK1 kinase inh,PostGolgi yeast,PLK1 PBD inh
CCOC(=O)C1=C(C)N=c2s/c(=C\c3cccn3C)c(=O)n2C1c1cccc(OC)c1OC (centres undefined),5,88*[fluorescence artefact?],33*,-15,-1,-74
CCCCNC(=O)Oc1cccc(N2CCCC2=O)c1,-1,2,5,-6,-2,-26
COc1ccccc1N1CCN(CC(O)COc2ccc3c(c2)CCC3)CC1 (centres undefined),-1,8,7,-18,1,-12
N=C1/C(=C\c2ccc(SCc3ccco3)o2)C(=O)N=C2SC=NN12,-7,59*,9,-5,6,-3
CSc1ccccc1NC(=O)c1cccnc1,-4,2,11,-12,0,-7
CC(C)NC(=O)c1ccccc1NC(=O)CCc1ccccc1,3,5,/,-6,/,-21
CC(C)(C)n1nnnc1C(c1cccnc1)N1CCN(c2ccccc2)CC1 (centres undefined),9,-7,76*,-11,92*,18
CC1=C(C(=O)OC2CCCCC2)C(c2ccco2)C2=C(CC(C)(C)CC2=O)N1 (centres undefined),-8,-3,41*,-5,19,-19
Cc1ccccc1NS(=O)(=O)c1cc(C(=O)NCCC2=CCCCC2)ccc1Cl,-4,9,17,-7,-1,-1
Cc1cccc(N(CC(=O)N/N=C/c2cc([N+](=O)[O-])ccc2Cl)S(C)(=O)=O)c1C,6,18,-1,-5,2,0
CC(C)CN(C(=O)c1nn(C)c(=O)c2ccccc12)c1nc2ccccc2s1,5,3,17,1,2,-8
CCC(C)n1cnc2c(c1=O)c1nc3ccccc3nc1n2Cc1ccc(OC)cc1 (centres undefined),0,-2,36*,0,-5,-6
O=c1c(/C=N/O)c(Nc2ccccc2)nc2ccccn12,-9,2,9,5,-1,3
CCOC(=O)c1cc(C)n(-n2cnnc2)c1C,0,7,2,-12,1,3
COC(=O)C1=C(C)N=c2s/c(=C3\C(=O)Nc4ccccc43)c(=O)n2C1c1ccccc1 (centres undefined),8,-2,39*,-2,-1,-26
O=C(COc1ccc(Cl)cc1Cl)N1CCCN(C(=O)COc2ccc(Cl)cc2Cl)CC1,10,9,75*,-5,-5,7
COc1cccc(Oc2cn[nH]c2-c2ccc(O)cc2O)c1,6,2,16,18,-1,10
Cc1cccc(NC(=O)c2sc3nc4c(c(-c5cccs5)c3c2N)CN(C)CC4)c1,2,71*,5,-8,10,-8
COCCCNC(=O)c1ccccc1Oc1ccccc1,0,0,0,-12,14,0
Cc1nc(SCC(=O)N2CCN(c3ccccc3)CC2)c2oc3ccccc3c2n1,-4,2,35*,-2,0,-17
CN(C)CCNC(=O)COc1cccc(Cl)c1,/,/,0,/,-9,/
Fc1ccc(-c2nc3ccncc3[nH]2)cc1,3,8,0,65*,-3,-12
Cc1cccc(S(=O)(=O)c2c(N)n(/N=C/c3ccco3)c3nc4ccccc4nc23)c1,6,17,32*,-3,6,-1
O=C(Cc1ccccc1)NCC(=O)N1CCCCCC1,-5,9,12,-33,-10,11
Cc1csc(-c2cnn(-c3ccccc3)c2NC(=O)c2ccc(C(F)(F)F)cc2)n1,5,8,44*,4,18,0
SMILES,EphB4 antag,Rev-RRE block,PostGolgi ctrl,PLK1 kinase inh,PostGolgi yeast,PLK1 PBD inh
Nc1ccc2oc3ccc(N)cc3c(=O)c2c1,-2,37*,2,-1,-6,-5
CCc1nc(SCC(=O)N2CCCc3ccccc32)c2oc3ccccc3c2n1,-3,-1,37*,-24,11,15
COc1ccc(OCc2cccc(C(=O)Nn3cc([N+](=O)[O-])cn3)c2)cc1,0,-3,/,-9,/,-15
COC(=O)c1cc(Br)c(=O)n(Cc2ccc(OC)c(OC)c2)c1,-1,3,16,-5,10,-10
CCOc1ccc(N(CC(=O)NCc2ccc(F)cc2)S(=O)(=O)c2c(C)noc2C)cc1,-6,8,0,67*,0,-7
CC(/C=C/c1ccc(O)cc1)=N/O,-6,5,/,29,/,2
Cc1cc(-c2ccccc2)nc(Oc2ccc(C(C)(C)C)cc2)c1S(C)(=O)=O,4,7,63*,-5,7,-7
O=C1CS/C(=C\[N+](=O)[O-])N1c1ccccc1,3,7,2,-14,3,36
CCOC(=O)c1nnn(CC(=O)N2N=C(c3ccc(Cl)cc3)CC2c2ccc(OC)cc2)c1C(=O)OCC (centres undefined),5,5,4,-8,-5,-4
O=C(c1cccn(Cc2ccc(Cl)c(Cl)c2)c1=O)N1CCOCC1,2,5,8,-13,12,20
CCc1ccc(CN2CCN(C(=O)c3cccc(OC)c3OC)CC2)cc1,1,5,/,-9,/,-18
O=C(COc1ccccc1)Nc1ccc(OC(F)(F)C(F)F)c(NC(=O)COc2ccccc2)c1,-1,4,2,-5,-9,28
Cc1ccc2cc(CN(Cc3ccccc3)Cc3nnnn3C3CCCC3)c(=O)[nH]c2c1,-4,-2,39*,-7,-11,5
Cc1ccc(OS(=O)(=O)c2ccccc2)c(/C=N/N=C2\NC(=O)C(C)S2)c1 (centres undefined),1,7,41*,-7,-5,35
Cc1nc(SCc2nc3ccccc3[nH]2)c2oc3ccccc3c2n1,13,9,38*,-4,4,-3
O=C1OCCC1N1C(=O)c2ccccc2S1(=O)=O (centres undefined),-1,10,-12,0,0,2
Cn1c(NCc2ccccc2)cc(=O)n(C)c1=O,-4,8,8,-7,0,-18
O=C(c1cc(C2CC2)nc2ccc(Br)cc12)N1N=C(C(F)F)CC1(O)C(F)F (centres undefined),8,15,/,-12,/,-13
Cc1ccc(Oc2ccc(-c3nc(N)nc(N)n3)cc2)cc1C,-1,7,50*,-1,-2,10
O=C1CC(/C=C/c2ccco2)=Nc2ccccc2N1,-2,41*,-3,-13,-4,13
CC(C)N1CC=C2C(C#N)=C(N)C(C#N)(C#N)C(c3ccccc3)C2C1 (centres undefined),-2,91*[fluorescence artefact?],4,3,0,-4
CC(C)CCNC(=O)Cn1cc2c(n1)CCCCC2,/,/,4,/,0,/
Cc1ccc(C)c(N(CC(=O)NCc2ccc3c(c2)OCO3)C(=O)CCC(=O)Nc2ccccn2)c1,0,4,30*,-13,-1,0
c1ccc(Nc2nc(N3CCCCC3)nc(N3CCCCC3)n2)cc1,1,20,53*,-9,-4,-12
Cc1ccc(OCC(=O)Nc2ccccc2-c2ccccc2)cc1,3,18,46*,-6,-5,-19

# Screening data (PubChem BioAssay)
